Source: ChEMBL document CHEMBL3352250, “Antibacterial secondary metabolites from an endophytic fungus, Eupenicillium sp. LG41” (2014)
≈ marks a conversion by molar mass, not a printed value. Calls of active or inactive are those of the source. The rule behind the calls is not given here.

Columns and labels:
Format in all cases: functional
Bacillus subtilis = assay: Antimicrobial activity against Bacillus subtilis DSM 1088 incubated for 24 hrs by disk diffusion method
Outline: (§1)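 CLSI disk diffusion on nutrient agar, 4 mm deep, spread with 200 μL inoculum. 6.0 mm paper disks carry 40 μL of sample in HPLC-grade MeOH (0.1 to 10 μg/mL), air-dried. Plates are held 2 h at 4 °C, then incubated 24 h at 37 °C. Controls are streptomycin and gentamicin plus a solvent disk. MIC is derived per CLSI, triplicate.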

Acinetobacter sp. = assay: Antimicrobial activity against Acinetobacter sp. BD4 DSM 586 incubated for 24 hrs by disk diffusion method; outline: as §1
Escherichia coli = assay: Antimicrobial activity against Escherichia coli DSM 1116 incubated for 24 hrs by disk diffusion method; outline: as §1
Staphylococcus aureus = assay: Antimicrobial activity against Staphylococcus aureus subsp. aureus DSM 799 incubated for 24 hrs by disk diffusion method; outline: as §1
Colletotrichum circinans = assay: Antimicrobial activity against Colletotrichum circinans incubated for 48 hrs by disk diffusion method
Outline: (§2)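 Disk diffusion on potato dextrose agar, 4 mm deep. Mycelia are macerated in a sterile mortar to a homogeneous inoculum and 200 μL is spread. 6.0 mm disks carry 40 μL of sample, air-dried. Plates are held 2 h at 4 °C, then incubated 48 h at 28 °C. Solvent-disk, organism and sterility controls are included. Triplicate.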

Aspergillus aculeatus = assay: Antimicrobial activity against Aspergillus aculeatus incubated for 48 hrs by disk diffusion method; outline: as §2

| Molecule | MIC (Bacillus subtilis; DSM 1088, 24 h) [µg/mL] | MIC (Acinetobacter sp.; BD4 DSM 586, 24 h) [µg/mL] | MIC (Escherichia coli; DSM 1116, 24 h) [µg/mL] | MIC (Staphylococcus aureus; DSM 799, 24 h) [µg/mL] | MIC (Colletotrichum circinans) | MIC (Aspergillus aculeatus) | MIC (Bacillus subtilis) [µg/mL] | MIC (Acinetobacter sp.) [µg/mL] | MIC (Escherichia coli) [µg/mL] | MIC (Staphylococcus aureus) [µg/mL] |
| --- | --- | --- | --- | --- | --- | --- | --- | --- | --- | --- |
| CN[C@@H]1[C@H](O[C@H]2[C@H](O[C@H]3[C@H](O)[C@@H](O)[C@H](N=C(N)N)[C@@H](O)[C@@H]3N=C(N)N)O[C@@H](C)[C@]2(O)C=O)O[C@@H](CO)[C@H](O)[C@H]1O [STREPTOMYCIN] | 5 (≈ 8.6 µM) | 10 (≈ 17.2 µM) | 1 (≈ 1.72 µM) | 5 (≈ 8.6 µM) |  |  |  |  |  |  |
| C[C@]1(C(=O)O)[C@@H]2C=C(C(=O)O)CC[C@@H]21 | > 10 | 5 (≈ 25.5 µM) | 10 (≈ 51 µM) | > 10 | inactive | inactive |  |  |  |  |
| COC1=C(C2=C(OC)C(=O)c3cc4c(c(O)c3C2=O)C(=O)O[C@H](C)C4)C(=O)c2c(cc3c(c2O)C(=O)O[C@H](C)C3)C1=O |  |  |  |  | inactive | inactive |  |  |  |  |
| COc1cc(O)c2c(O)c3c(c4c2c1[C@]1(C4)C(C)=CCCC1(C)C)[C@H](O)[C@@]1(O)CC(O)=C(C(N)=O)C(=O)[C@@]1(O)C3=O |  |  |  |  | inactive | inactive |  |  |  |  |
| C=C(C(=O)O)[C@H](CCCC)C(=O)O | > 10 | 1 (≈ 5.37 µM) | 10 (≈ 53.7 µM) | 10 (≈ 53.7 µM) | inactive | inactive |  |  |  |  |
| GENTAMICIN |  |  |  |  |  |  | 1 | 5 | 1 | 1 |
| C=C(C(=O)O)[C@H](CCCCCC)C(=O)O | > 10 | 1 (≈ 4.67 µM) | 10 (≈ 46.7 µM) | 10 (≈ 46.7 µM) | inactive | inactive |  |  |  |  |
| CC(C)=CCC[C@]1(C)[C@@H]2[C@H]1C=C(C(=O)O)C[C@@H]2O | > 10 | 5 (≈ 20 µM) | 5 (≈ 20 µM) | > 10 | inactive | inactive |  |  |  |  |
| CC[C@@H](C)[C@H]1C=C[C@H]2[C@H](O)[C@H](O)C[C@@H](C)[C@@H]2[C@@]1(C)C(=O)/C=C\O | > 10 | 10 (≈ 31 µM) | 5 (≈ 15.5 µM) | > 10 | inactive | inactive |  |  |  |  |
| CC[C@@H](C)[C@H]1C=C[C@H]2[C@H](O)[C@H](O)C[C@@H](C)[C@@H]2[C@@]1(C)C(=O)/C=C/OC | > 10 | > 10 | 5 (≈ 14.9 µM) | 1 (≈ 2.97 µM) | inactive | inactive |  |  |  |  |
